Bioassay records (PubChem BioAssay)
Only some compounds are listed: those with a hit (about 2.4% of all), similar ones and a draw of the others.
NPY2 pot ag: potentiates or activates human NPY-Y2 receptor; hit rate 0.45% among 220,000; cells expressing NPY-Y2, potentiator/agonist read-out; P49146; activation, % at 3.6 µM; in the data active means activation above about 27%;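 further: cells stimulated with NPY near EC25 plus isoproterenol at EC100; 0% = vehicle plus submaximal agonist and 100% = vehicle plus saturating agonist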
S1P4 ag: human S1P4 receptor agonism; O95977; S1P4-expressing cell line, agonist reporter assay; activation, % at 4.98 µM; hit rate 0.35% among 220,000; AID 1509; in the data active means activation above about 11%;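 further: 0% = DMSO vehicle and 100% = reference agonist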
NPY-Y2 antag: NPY-Y2 (human) receptor antagonism; hit rate 0.99% among 140,000; P49146; AID 793; NPY-Y2 expressing cells, antagonist mode; inhibition, % at 2.7 µM; in the data active means inhibition above about 17%;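 further: 0% = vehicle with agonist challenge and 100% = reference antagonist with challenge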
NPY Y1 blocker: blocks the human neuropeptide Y Y1 receptor; hit rate 1% among 200,000; HEK293-CNG Y1 cells, membrane potential fluorescence; NPY at EC95, then isoproterenol; inhibition, % at 3.6 µM; P25929;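 active means inhibition above the campaign mean inhibition of all tested compounds plus 3 SD, cut at about 20% in these data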;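 further: 0% = DMSO wells given NPY plus isoproterenol and 100% = isoproterenol alone without NPY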
Target sequence (P25929 whole entry, looked up): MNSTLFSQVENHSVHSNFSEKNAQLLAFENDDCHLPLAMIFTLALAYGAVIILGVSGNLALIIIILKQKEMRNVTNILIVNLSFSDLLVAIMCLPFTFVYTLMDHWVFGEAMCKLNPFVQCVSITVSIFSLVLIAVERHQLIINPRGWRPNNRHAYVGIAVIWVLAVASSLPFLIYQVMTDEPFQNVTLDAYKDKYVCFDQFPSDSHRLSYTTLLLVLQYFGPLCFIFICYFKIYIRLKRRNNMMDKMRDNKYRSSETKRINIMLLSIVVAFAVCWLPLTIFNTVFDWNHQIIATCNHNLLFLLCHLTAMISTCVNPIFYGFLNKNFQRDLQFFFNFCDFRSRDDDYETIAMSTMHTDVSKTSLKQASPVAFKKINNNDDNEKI
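Test system: HEK293 cells co-expressing NPY Y1 receptor and cyclic-nucleotide gated channel; Also added: NPY (25 nM), isoproterenol (1 µM), Ro 20-1724 (25 µM); Compound dosing: one concentration, 3.6 µM, in 0.4% DMSO; Timing: dye 3 h, compound 60 min room temperature, stimulation 45 min; Technique: Membrane-potential fluorescent dye readout.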
S1P4 antag: antagonists of human S1P4 receptor. AID 1510. O95977. hit rate 0.26% among 220,000. S1P4-expressing cells, antagonist mode, reporter read-out. inhibition, % at 4.98 µM; in the data active means inhibition above about 29%;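 further: 0% = wells stimulated with agonist and 100% = vehicle wells without agonist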
NPY-Y1 PAM-ag: human NPY-Y1 potentiation or agonism, primary screen | NPY-Y1 expressing cells, potentiator/agonist activation | hit rate 0.37% among 220,000 | AID 1304 | activation, % at 3.6 µM; in the data active means activation above about 33%, passing the limit was not always enough;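 further: cells stimulated with NPY at EC10 then isoproterenol at EC100; 0% = low agonist plus stimulus and 100% = saturating agonist plus stimulus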
NPY-Y1 antag ct: human NPY-Y1 antagonism in NPY-Y2 counter-screen; shares compounds with NPY-Y2 antag; hit rate 19% among 710; cell-based NPY-Y1 antagonism counterscreen; AID 1256; inhibition, % at 3.6 µM; in the data active means inhibition above about 20%;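 further: cells challenged with NPY then isoproterenol with cAMP sensed through a CNG channel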
NPY-Y2 ant conf: human NPY-Y2 antagonism, confirmation; shares compounds with NPY-Y2 antag; AID 1257; HEK293 NPY-Y2 CNG channel, membrane potential fluorescence; inhibition, % at 2.8 µM; hit rate 32% among 710;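 active means mean inhibition of triplicate wells above the hit cutoff set in the primary screen, cut at about 17% in these data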;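 further: 0% = DMSO with NPY challenge and 100% = BIIE0246 high control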
The depositor's hits bear a star.

Screening O=C(c1ccco1)N1CCN(C(=O)c2cccs2)CC1 returned NPY2 pot ag 6, S1P4 ag 2, NPY-Y2 antag -2, NPY Y1 blocker 1, S1P4 antag 7 and NPY-Y1 PAM-ag 8.
`CCSc1nnc(CNC(=O)C23CC4CC(CC(C4)C2)C3)n1Cc1ccccc1` gave NPY2 pot ag -4, S1P4 ag 0, NPY-Y2 antag 3, NPY Y1 blocker -2, S1P4 antag 7 and NPY-Y1 PAM-ag 19.
For Cc1cc(/C=N/n2cnnc2)c(C)n1-c1ccc(OCc2ccc(Cl)cc2Cl)cc1 the results were NPY2 pot ag -9, S1P4 ag 0, NPY-Y2 antag 22*, NPY Y1 blocker 8, S1P4 antag -22, NPY-Y1 PAM-ag -58, NPY-Y1 antag ct 21* and NPY-Y2 ant conf 24*.
Screening Cc1cccc(NC(=S)NNC(=S)NCc2ccccc2)c1 returned NPY2 pot ag -7, S1P4 ag 1, NPY-Y2 antag 29*, NPY Y1 blocker 10, S1P4 antag 1, NPY-Y1 PAM-ag 19, NPY-Y1 antag ct 17 and NPY-Y2 ant conf 22*.
`COc1cc([N+](=O)[O-])ccc1NC(=O)CCCOc1ccccc1` gave NPY2 pot ag -28, S1P4 ag -2, NPY-Y2 antag 22*, NPY Y1 blocker 7, S1P4 antag -3, NPY-Y1 PAM-ag -33, NPY-Y1 antag ct 7 and NPY-Y2 ant conf 10.
Screening COc1cc(C=O)ccc1OC(=O)c1ccc(C(C)C)cc1 returned NPY2 pot ag -9, S1P4 ag -1, NPY Y1 blocker 1, S1P4 antag -6 and NPY-Y1 PAM-ag -3.
For COc1cccc(C(=O)Oc2cc3c4c(c2)C(C)=CC(C)(C)N4C(=O)C3=O)c1 the results were NPY2 pot ag -31, S1P4 ag 1, NPY-Y2 antag 46*, NPY Y1 blocker 16, S1P4 antag -10, NPY-Y1 PAM-ag -77, NPY-Y1 antag ct 50* and NPY-Y2 ant conf 82*.
`O=C(O)c1cccc(NC(=S)NCc2ccccc2)c1` gave NPY2 pot ag -3, S1P4 ag 2, NPY Y1 blocker 7, S1P4 antag -1 and NPY-Y1 PAM-ag -2.
For CN1CC(=O)N(CC(=O)Nc2ccc(Br)cc2F)C1=O the results were NPY2 pot ag 3, S1P4 ag 1, NPY Y1 blocker 6, S1P4 antag -9 and NPY-Y1 PAM-ag 13.
For CC(=O)c1c(C)n(-c2ccccc2)c2ccc(OCC(O)CN3CCOCC3)cc12 (configuration not stated) the results were NPY2 pot ag -24, S1P4 ag 0, NPY-Y2 antag 14, NPY Y1 blocker 5, S1P4 antag 0 and NPY-Y1 PAM-ag -26.
CC1=CC(C)(C)N(S(=O)(=O)c2ccc(C)cc2)c2ccccc21 was read as NPY2 pot ag -11, S1P4 ag -1, NPY-Y2 antag 20*, NPY Y1 blocker 20, S1P4 antag 6, NPY-Y1 PAM-ag 6, NPY-Y1 antag ct 31* and NPY-Y2 ant conf 26*.
Screening COc1ccc(Nc2nc(N3CCCC3)c3ccccc3n2)cc1 returned NPY2 pot ag 4, S1P4 ag 2, NPY-Y2 antag 32*, NPY Y1 blocker 14, S1P4 antag -18, NPY-Y1 PAM-ag -24, NPY-Y1 antag ct 24* and NPY-Y2 ant conf 34*.
For CCN=c1scc(C)n1/N=C/c1ccc(O)c(O)c1O the results were NPY2 pot ag 6, S1P4 ag 1, NPY-Y2 antag -2, NPY Y1 blocker -4, S1P4 antag -7 and NPY-Y1 PAM-ag 0.
Screening Nc1nnc(SCC(=O)OCC(=O)Nc2ccc(Br)cc2F)s1 returned NPY2 pot ag -1, S1P4 ag 3, NPY Y1 blocker 5, S1P4 antag -28 and NPY-Y1 PAM-ag -3.
Screening CCCCSc1nnc(-c2ccc(C)cc2)c2ccccc12 returned NPY2 pot ag 2, S1P4 ag 1, NPY-Y2 antag 18*, NPY Y1 blocker 7, S1P4 antag -9, NPY-Y1 PAM-ag 8, NPY-Y1 antag ct 9 and NPY-Y2 ant conf 13.
`O=C(O)c1cc(/C=C/c2ccc(N3CCOCC3)cc2)nc2ccccc12` gave NPY2 pot ag 17, S1P4 ag 0, NPY Y1 blocker 8, S1P4 antag 17 and NPY-Y1 PAM-ag -4.
Cc1cc2c(c(Sc3ccccc3)n1)C(=O)OC2 was read as NPY2 pot ag 5, S1P4 ag -1, NPY-Y2 antag 22*, NPY Y1 blocker 0, S1P4 antag -6, NPY-Y1 PAM-ag 13, NPY-Y1 antag ct -2 and NPY-Y2 ant conf 0.
Screening O=C(NC1CCCc2ccccc21)c1ccc(Br)cc1 (configuration not stated) returned NPY2 pot ag -3, S1P4 ag 1, NPY-Y2 antag 5, NPY Y1 blocker -1, S1P4 antag -9 and NPY-Y1 PAM-ag -16.
`COc1ccc(S(=O)(=O)NCCC(=O)NCc2cccs2)cc1` gave NPY2 pot ag -4, S1P4 ag -1, NPY-Y2 antag 1, NPY Y1 blocker 0, S1P4 antag -18 and NPY-Y1 PAM-ag 31.
`Cc1ccc(NC(=O)C(=O)NCCOc2ccc(Cl)cc2)c(C)c1` gave NPY2 pot ag -8, S1P4 ag -1, NPY-Y2 antag 21*, NPY Y1 blocker 4, S1P4 antag -9, NPY-Y1 PAM-ag -6, NPY-Y1 antag ct 14 and NPY-Y2 ant conf 20*.
`Cc1cccc(N2CCN(C(=O)CCCOc3ccccc3)CC2)c1C` gave NPY2 pot ag -16, S1P4 ag 4, NPY-Y2 antag 19*, NPY Y1 blocker 19, S1P4 antag -3, NPY-Y1 PAM-ag -6, NPY-Y1 antag ct 11 and NPY-Y2 ant conf 12.
For O=C(CSc1nnnn1-c1ccc(Cl)cc1)NC(=O)Nc1ccc2c(c1)OCCO2 the results were NPY2 pot ag -3, S1P4 ag 0, NPY-Y2 antag 20*, NPY Y1 blocker 17, S1P4 antag -2, NPY-Y1 PAM-ag -5, NPY-Y1 antag ct 15 and NPY-Y2 ant conf 15.
`CCCCOP(=O)(OCCCC)C(Nc1ccccc1)c1ccc2c(c1)OCO2` (configuration not stated) gave NPY2 pot ag -1, S1P4 ag 1, NPY-Y2 antag 19*, NPY Y1 blocker 16, S1P4 antag -7, NPY-Y1 PAM-ag -5, NPY-Y1 antag ct 13 and NPY-Y2 ant conf 8.
For CCOC(=O)Cn1nc(-c2ccccc2)c2cnc3ccc(CC)cc3c21 the results were NPY2 pot ag 6, S1P4 ag 1, NPY-Y2 antag 26*, NPY Y1 blocker 4, S1P4 antag -2, NPY-Y1 PAM-ag 2, NPY-Y1 antag ct 20 and NPY-Y2 ant conf 13.
